Shown are actives, neighbours in structure and some others; about 3.3% of the full set was active somewhere.
UHRF1 binding: UHRF1 methylated DNA binding inhibitors, primary screen, counter-screen for MBD2 inhibitor project, biochemical, TR-FRET, human UHRF1, single concentration; E3 ubiquitin-protein ligase UHRF1 (Homo sapiens), Q96T88; UHRF1 binding to methylated oligo; inhibition, % at 4.4 µM; 370,000 compounds, 0.75% hits; in the data active = inhibition above about 21%;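 note: UHRF1 SRA domain binding a hemimethylated CpG hairpin DNA probe; 0% = median of test compound wells and 100% = reference inhibitor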
TDP2 inh: human TDP2 enzyme inhibitors, primary screen, biochemical, epi absorbance, recombinant enzyme | 370,000 compounds, 0.34% hits | AID 720702, 2013 | inhibition, % at 12.8 µM | T5PNP hydrolysis, p-nitrophenol absorbance 415 nm | Tyrosyl-DNA phosphodiesterase 2 (Homo sapiens), O95551;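 active = inhibition above the mean of all tested compounds plus 3 SD, set per campaign, cut at about 25% in these data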;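 note: 0% = DMSO with enzyme and 100% = buffer with substrate but no TDP2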
Target sequence (O95551 whole entry, looked up): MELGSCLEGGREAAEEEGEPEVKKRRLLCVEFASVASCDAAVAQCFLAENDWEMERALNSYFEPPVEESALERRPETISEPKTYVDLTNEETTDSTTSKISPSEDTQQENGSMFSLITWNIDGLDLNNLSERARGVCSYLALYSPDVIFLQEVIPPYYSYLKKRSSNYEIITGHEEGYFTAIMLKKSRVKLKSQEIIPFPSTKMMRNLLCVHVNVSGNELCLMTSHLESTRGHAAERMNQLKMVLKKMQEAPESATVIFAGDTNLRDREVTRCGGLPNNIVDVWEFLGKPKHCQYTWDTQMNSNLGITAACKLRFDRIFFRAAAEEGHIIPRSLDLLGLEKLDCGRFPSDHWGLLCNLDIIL
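Incubation: 2 h at 37 °C; Test system: recombinant human TDP2; Quantity: enzyme 120 nM; Read-out basis: percent inhibition; Medium: 50 mM Tris-HCl pH 7.5 with Mg2+, KCl, DTT, BSA; Repeats: single replicate; Compound: 12.8 µM single point, 1% DMSO; Signal: epi absorbance; Reagent: 5 mM T5PNP chromogenic substrate; Benchmarks: no-enzyme high, DMSO-plus-enzyme low.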
SIAE primary: human SIAE inhibitors, primary screen, biochemical, fluorescence polarization, FP-Rh probe, 1536-well HTS. SIAE FP-Rh probe binding. Sialate O-acetylesterase (Homo sapiens), Q9HAT2. inhibition, % at 9.66 µM. 370,000 compounds, 0.69% hits;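 active = inhibition above a cutoff: mean of compounds within the control limits plus 3 SD of those, cut at about 17% in these data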;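 note: 0% = plate median of compound wells and 100% = probe without SIAE protein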
PRMT1 inh: PRMT1 methyltransferase inhibitors, primary screen, biochemical, fluorescence polarization. Protein arginine N-methyltransferase 1 (Homo sapiens), Q99873. recombinant PRMT1, activity-based probe fluorescence polarization. AID 652257, 2013. inhibition, % at 2.79 µM. 370,000 compounds, 1.3% hits;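 active = inhibition above about 21% made by adding two undisclosed values, limit read from the data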
Target sequence (Q99873 whole entry, looked up): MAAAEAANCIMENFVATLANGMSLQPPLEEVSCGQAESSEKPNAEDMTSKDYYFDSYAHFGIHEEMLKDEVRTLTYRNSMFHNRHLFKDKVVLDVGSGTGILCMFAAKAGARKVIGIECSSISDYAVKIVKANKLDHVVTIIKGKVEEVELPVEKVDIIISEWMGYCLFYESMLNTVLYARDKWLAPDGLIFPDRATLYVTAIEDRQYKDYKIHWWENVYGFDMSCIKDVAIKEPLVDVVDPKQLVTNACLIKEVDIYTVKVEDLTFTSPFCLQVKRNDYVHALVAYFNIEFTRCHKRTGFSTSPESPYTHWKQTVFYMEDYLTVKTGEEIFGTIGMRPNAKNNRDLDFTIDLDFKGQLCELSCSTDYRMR
MBD2 DNA inh: inhibitors of MBD2 binding to methylated DNA, primary screen, biochemical, TR-FRET, DNA-binding domain, human; Methyl-CpG-binding domain protein 2 (Homo sapiens), Q9UBB5; MBD2 binding to methylated oligonucleotide; inhibition, % at 4.4 µM; 370,000 compounds, 0.31% hits; AID 686964, 2013; in the data active = inhibition above about 13%
LEDGF integ inh: blockers of LEDGF/p75-dependent integrase strand transfer – biochemical, TR-FRET, high throughput, primary screen; HIV-1 integrase (with human LEDGF/p75); TR-FRET IN-LEDGF/p75 DNA integration, Eu/Cy5; inhibition, % at 3.7 µM; 370,000 compounds, 0.64% hits; AID 743269, 2014;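 active = inhibition above the screen-wide mean plus 3 SD, cut at about 13% in these data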;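 note: signal is the Cy5 over europium emission ratio at 671 and 618 nm; 0% = plate median of compound wells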
IN multimer up: HIV-1 IN multimer formation enhancers, counter-screen for LEDGF/p75 integration inhibitor project, biochemical, TR-FRET; shares compounds with LEDGF integ inh; TR-FRET HIV-1 integrase multimerization; activation, % at 7.7 µM; 2,000 compounds, 17% hits; in the data active = activation above about 8.9%
TR-FRET interf: TR-FRET optical interference artefacts, confirmation, artefact control for LEDGF/p75-dependent integration inhibitor project, biochemical, HIV-1 IN multimerization; AID 1053135, 2014; shares compounds with LEDGF integ inh; TR-FRET optical interference counterscreen; 2,000 tested, under 10 active; inhibition, % at 7.7 µM;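 active = inhibition above the mean over all tested compounds plus 3 SD, which no compound reached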;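 note: 0% = integrase with antibodies and DMSO and 100% = antibodies without integrase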
IN-LEDGF confirm: inhibitors of HIV-1 IN-LEDGF/p75 DNA integration, confirmation, biochemical, TR-FRET; AID 1053136, 2014; shares compounds with LEDGF integ inh; 2,000 compounds, 36% hits; TR-FRET LEDGF/p75-dependent HIV-1 integration; inhibition, % at 3.7 µM; in the data active = inhibition above about 14%
SIAE confirm: human SIAE inhibitors, retest, confirmation, biochemical, fluorescence polarization, FP-Rh probe, triplicate; shares compounds with SIAE primary; SIAE FP-Rh activity-based probe; inhibition, % at 9.66 µM; 2,300 compounds, 13% hits;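 active = mean inhibition of the replicates above the hit cutoff set in the primary screen, cut at about 17% in these data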;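 note: 0% = SIAE with DMSO and probe and 100% = probe without SIAE; inhibitors lower polarization as more probe stays unbound to SIAE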
Numbers without * were called inactive; . = not tested or not shown.

SMILES | UHRF1 binding | TDP2 inh | SIAE primary | PRMT1 inh | MBD2 DNA inh | LEDGF integ inh | SIAE confirm | others
Cc1cc(C(=O)COc2cccc3cccnc23)c(C)n1C | 0 | 9 | 23* | 20 | -2 | 11 | 5
Cn1c2ccccc2c2cc(/C=N/NC(=O)c3ccccc3F)ccc21 | -6 | 12 | -7 | -2 | -2 | 1 | .
CCOC(=O)C1=C(c2ccccc2)NC(N)=NC1c1ccc(OCc2ccc(Cl)cc2)c(OC)c1 (stereo not drawn) | 0 | -12 | 18* | -7 | -2 | 4 | 17*
CCOc1ccc(/C=N/NC(=O)c2cc3c(OC)cc(OC)c(OC)c3[nH]2)cc1 | -3 | -6 | 31* | 3 | 0 | -7 | 17*
COc1ccc(CNCC#Cc2ccc(C)cc2)c(OC)c1 | -1 | -7 | -5 | -4 | -3 | 1 | .
COC(=O)CSc1nnc(NC(=O)c2ccc3c(c2)OCO3)s1 | 0 | -6 | 19* | -1 | -5 | 25* | -2 | IN multimer up=0;TR-FRET interf=-1;IN-LEDGF confirm=-13
COc1cccc(NC(=O)CSc2nnc(-c3ccco3)c(-c3ccco3)n2)c1 | 14 | 9 | 20* | 47* | 2 | 25* | 4 | IN multimer up=8;TR-FRET interf=-30;IN-LEDGF confirm=39*
Cc1occc1-c1nnc(SCC(=O)N[C@@H]2CCc3ccccc32)n1-c1ccccc1 | -4 | -1 | 0 | -8 | -3 | 5 | .
O=C(O)c1ccccc1C(=O)NCc1ccccc1 | 1 | -1 | 2 | -3 | 1 | 3 | .
O=C(NC(Cc1ccccc1)C(=O)O)/C(=C/c1ccc(Cl)cc1)NC(=O)c1ccccc1 (stereo not drawn) | -2 | 11 | 17* | -2 | 2 | 20* | 1 | IN multimer up=2;TR-FRET interf=-8;IN-LEDGF confirm=15*
C#CCN1CC(N(C)CCCO)CS1(=O)=O (stereo not drawn) | -3 | 5 | 3 | -3 | -3 | -4 | .
C[N+]1(CCCCCCC(=O)/C=N/O)CCCCCC1 | -1 | 2 | 19* | 1 | 0 | 3 | 3
CC(C)C[C@@H]1COc2cc(Br)ccc2S(=O)(=O)N1Cc1cn(Cc2ccc(C(F)(F)F)cc2)nn1 | -3 | -4 | 3 | -2 | -7 | 7 | .
O=C1Nc2ccccc2C1=O | 1 | -2 | 3 | -3 | -8 | 4 | .
CN(C)CC(=O)N[C@H]1C[C@@H]2O[C@@H](CO)CC[C@@H]2O[C@@H]1CCc1ccc(-c2ccc(F)cc2)cc1 | 3 | 4 | -2 | -5 | 5 | 4 | .
CN=c1scc(C)n1/N=C/c1ccc(O)c(O)c1O | 5 | 6 | 19* | 26* | 4 | 57* | 0 | IN multimer up=33*;TR-FRET interf=-168;IN-LEDGF confirm=40*
COc1ccc(Cn2nnnc2C(C(C)C)N2CCN(c3ccccc3OC)CC2)cc1 (stereo not drawn) | 4 | -10 | 0 | -2 | 0 | 1 | .
COC(=O)CC1C(=O)NCCN1C(=O)CSc1nc2cc(Cl)ccc2o1 (stereo not drawn) | -4 | -15 | 21* | -2 | 6 | 1 | 3
O=C1C=CC(=O)c2c(O)c(CO)c(CO)c(O)c21 | 87* | 28* | 53* | 50* | 57* | 77* | 44* | IN multimer up=32*;TR-FRET interf=-162;IN-LEDGF confirm=80*
O=C(c1cc(F)cc(F)c1)N1CCCC(c2nc(-c3cccs3)no2)C1 (stereo not drawn) | -2 | 3 | 6 | 2 | 0 | -3 | .
CC(=O)Nc1ccc(OCc2cn(CC(=O)c3ccc(O)cc3)nn2)cc1 | 17 | 6 | 21* | 4 | 9 | 15* | 16 | IN multimer up=7;TR-FRET interf=-34;IN-LEDGF confirm=8
CN(C)c1ccc(NC2=C([N+](=O)[O-])CS(=O)(=O)C2)cc1 | -3 | 4 | 18* | 12 | -8 | 24* | 8 | IN multimer up=7;TR-FRET interf=-34;IN-LEDGF confirm=1
NNC(=O)c1oc2nc(-c3ccco3)cc(-c3ccco3)c2c1N | 11 | 3 | 50* | 38* | 8 | 64* | 74* | IN multimer up=11*;TR-FRET interf=-55;IN-LEDGF confirm=11
Cc1cc(Nc2ccccc2)n(-c2ccc(C(=O)O)cc2)n1 | -3 | 0 | 23* | -1 | 0 | 7 | -4
CCC(C)(C)C(=O)N1CCc2cc(S(=O)(=O)N(C)Cc3ccco3)ccc21 | 1 | 0 | -2 | 6 | -2 | -2 | .
SMILES | UHRF1 binding | TDP2 inh | SIAE primary | PRMT1 inh | MBD2 DNA inh | LEDGF integ inh | SIAE confirm | others
CC(=O)N1CCc2cc(S(=O)(=O)NCCC(=O)N(C)C3CCCCC3)ccc21 | 1 | 9 | 5 | -1 | 6 | 4 | .
CC(C)Cn1c(N)c(C(=O)CSc2n[nH]c(N)n2)c(=O)n(C)c1=O | 2 | 3 | -2 | -3 | -1 | 6 | .
CCOC(=O)C1CCN(C(=O)CSc2ccc(Cl)cc2)CC1 | 0 | 6 | -1 | 1 | -1 | 0 | .
Cc1cc2nc3ccc(N(C)C)cc3nc2cc1N | 2 | -2 | 30* | 70* | -2 | 31* | 32* | IN multimer up=15*;TR-FRET interf=-75;IN-LEDGF confirm=72*
Oc1ccc(/C=N/N(c2ccccc2)c2ccccc2)c(O)c1O | -3 | 1 | 20* | 12 | 0 | 26* | -30 | IN multimer up=-1;TR-FRET interf=6;IN-LEDGF confirm=16*
COC(=O)[C@H]1C[C@@H]1[C@H](NC(=O)[C@H]1C[C@@H]1[C@H](NC(=O)OCc1ccccc1)c1ccccc1)c1ccccc1 | 1 | -1 | 20* | -1 | -2 | 0 | -3
Nc1[nH]c(C(=O)c2ccccc2)c(-c2ccc(Br)cc2)c1C(=O)N1CCN(CCO)CC1 | -1 | -1 | -2 | -1 | -1 | 7 | .
Oc1ccc(-c2nnc(-c3ccc(O)cc3)nn2)cc1 | 3 | -10 | 1 | 4 | -3 | 0 | .

Bioassay records: PubChem, The Scripps Research Institute Molecular Screening Center
